The values that follow come from ChEMBL document CHEMBL4393661, “PRODRUGS FOR NITROREDUCTASE BASED CANCER THERAPY- 2: Novel amide/Ntr combinations targeting PC3 cancer cells” (Eur J Med Chem, 2019).

Data set [1] has as its target T1, Putative nitroreductase (Staphylococcus saprophyticus subsp. saprophyticus (strain ATCC 15305 / DSM20229 / NCIMB 8711 / NCTC 7292 / S-41), UniProt Q4A0P1).
T1 sequence (Q4A0P1 whole entry): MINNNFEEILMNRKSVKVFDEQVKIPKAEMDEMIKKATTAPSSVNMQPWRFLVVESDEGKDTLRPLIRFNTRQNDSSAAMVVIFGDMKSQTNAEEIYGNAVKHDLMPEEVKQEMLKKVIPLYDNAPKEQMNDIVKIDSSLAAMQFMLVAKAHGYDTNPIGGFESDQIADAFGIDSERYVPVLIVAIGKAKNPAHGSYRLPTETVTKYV
Kind of data set: Prodrug conversion assessed Staphylococcus saprophyticus nitroreductase expressed in Escherichia coli-mediated N,N'-(cyclohexane-1,4-diyl)bis(4-aminobenzamide) formation by measuring retention time at 100 uM incubated for 15 mins in presence of FDH cofactor regeneration system by HPLC analysis. Type of data set: ADME. The settings on record: 0.25 h. The gist of the method: (§1)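 This was a coupled regeneration reaction: 100 µM substrate in Tris/Cl pH 7.5 with 5–15% DMSO, plus 100 µM NADH, 10 µM NAD+, 0.1 mg/mL BSA, 200 µM sodium formate, 30 µg/mL Ssap-NtrB and 30 µg/mL Candida methylica FDH, at 25 °C. Aliquots were taken over time, quenched 1:1 with cold acetonitrile and analysed by C18 HPLC using program II (20→80→20% ACN). Peak areas were read at 254 and 340 nm.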

Data set [2] addresses T1, Putative nitroreductase. In words: Prodrug conversion assessed Staphylococcus saprophyticus nitroreductase expressed in Escherichia coli-mediated 4-amino-N-(4-(4-(hydroxyamino)benzamido)cyclohexyl)benzamide formation at 100 uM incubated for 15 mins by HPLC analysis. The settings on record: 0.25 h. Format: ADME.
Data set [3] concerns the target T1, Putative nitroreductase. Kind of data set: Substrate activity at Staphylococcus saprophyticus nitroreductase expressed in Escherichia coli assessed as retention time in the presence of NADPH at 100 uM by HPLC analysis (0 to 5 mins at 20% ACN, 25 to 35 min at 80% ACN, 40 to 45 min at 20% ACN). Type of data set: ADME.
Data set [4] is described as follows: Cytotoxicity against human PC3 cells assessed as cell viability at 9 to 150 uM measured after 48 hrs by MTT assay relative to control. Format: cell-based, PC-3. The settings on record: read-out: Activity. Put shortly:
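They were treated for 48 h at 9, 18, 39, 78 and 150 µM, with 1% DMSO as vehicle control. Viability was read by MTT at 550 nm.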
(In general: Tetrazolium assays rely on reduction of a dye to a coloured formazan, in cell work by metabolically active cells.)

For data set [5], the system named is PC-3. In words: Cytotoxicity against human PC3 cells assessed as reduction in cell viability measured after 48 hrs in presence of Staphylococcus saprophyticus nitroreductase and NADH by SRB assay. Format: cell-based. As to conditions: PC-3, 48 h. The gist of the method:
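Prodrug at 180, 18 or 1.8 nM was premixed with Ssap-NtrB (31 µg/mL final) and NADH (600 µM final; 900 µM for CB1954) in 25 mM Tris-HCl pH 7.5, then added for 48 h under aerobic conditions. Cells were fixed with 12.5% TCA, stained with SRB and read at 492 nm, in triplicate.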

Data set [6] in a line: Cytotoxicity against human Hep3B cells assessed as cell viability at 9 to 150 uM measured after 48 hrs by MTT assay relative to control. Format: cell-based, Hep 3B2. The settings on record: read-out: Activity. Put shortly:
(§2)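 Hep3B and HUVEC cells were grown in high-glucose medium with 10% heat-inactivated FBS and 2 mM glutamine at 37 °C in 5% CO2. Cells were seeded at 5x10^4 per well and left 24 h to attach. They were then exposed for 48 h to 150, 75, 39, 19 and 9 µM, with 1% DMSO as vehicle control. Viability was read by MTT at 550 nm as (OD sample/OD control)×100.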

Data set [7] relates to PC-3. In words: Cytotoxicity in human PC3 cells assessed as reduction in cell viability at 180 nM measured after 48 hrs by SRB assay. Type of data set: cell-based. As to conditions: pc-3, 48 h, 0.18 µM. Put shortly: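 They were exposed for 48 h to prodrug alone at 180 nM final, without enzyme or NADH, with 25 mM Tris-HCl as vehicle control. Cells were fixed with 12.5% TCA for 1 h at 4 °C, stained with 0.4% SRB and read at 492 nm as % cell survival, in triplicate.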
Background: The SRB assay estimates cell density from bound dye.

For data set [8], the target named is T1, Putative nitroreductase. In words: Prodrug conversion assessed Staphylococcus saprophyticus nitroreductase expressed in Escherichia coli-mediated N,N'-(cyclohexane-1,4-diyl)bis(4-(hydroxyamino)benzamide) formation by measuring retention time at 100 uM incubated for 15 mins in presence of FDH cofactor regeneration system by HPLC analysis. The settings on record: 0.25 h. Format: ADME. Put shortly: as §1

For data set [9], the target named is T1, Putative nitroreductase. Kind of data set: Prodrug conversion assessed Staphylococcus saprophyticus nitroreductase expressed in Escherichia coli-mediated N,N'-(cyclohexane-1,4-diyl)bis(4-aminobenzamide) formation at 100 uM incubated for 15 mins by HPLC analysis. Type of data set: ADME. The settings on record: 0.25 h.
Data set [10] is described as follows: Solubility of the compound in 15% DMSO. Type of data set: physicochemical.
Data set [11] has as its target T1, Putative nitroreductase. Kind of data set: Substrate activity at Staphylococcus saprophyticus nitroreductase expressed in Escherichia coli assessed as retention time […] at 100 uM by HPLC analysis (0 to 5 mins at 20 % ACN, 15 to 22 min at 80% ACN, 27-32 AT 20% ACN). Format: ADME.
In data set [12] the target is T1, Putative nitroreductase. In words: Prodrug conversion assessed Staphylococcus saprophyticus nitroreductase expressed in Escherichia coli-mediated N,N'-(cyclohexane-1,4-diyl)bis(4-aminobenzamide) formation by measuring retention time of metabolite at 100 uM incubated for 15 mins in presence of FDH cofactor regeneration system by HPLC analysis. Format: ADME. The settings on record: 0.25 h. The gist of the method:
as §1

The target in data set [13] is T2, Staphylococcus saprophyticus nitroreductase (Staphylococcus saprophyticus subsp. saprophyticus (strain ATCC 15305 / DSM20229 / NCIMB 8711 / NCTC 7292 / S-41), UniProt Q4A0P1).
T2 sequence (Q4A0P1 whole entry): T1 sequence (Q4A0P1 whole entry)
In words: Substrate activity at Staphylococcus saprophyticus nitroreductase expressed in Escherichia coli assessed as half life […] at 100 uM by HPLC analysis (0 to 5 mins at 20% ACN, 25 to 35 min at 80% ACN, 40 to 45 min at 20% ACN). Type of data set: ADME.

Data set [14] has as its target T1, Putative nitroreductase. In words: Prodrug conversion assessed Staphylococcus saprophyticus nitroreductase expressed in Escherichia coli-mediated 4-amino-N-(4-(4-(hydroxyamino)benzamido)cyclohexyl)benzamide formation by measuring retention time at 100 uM incubated for 15 mins in presence of FDH cofactor regeneration system by HPLC analysis. Type of data set: ADME. As to conditions: 0.25 h. Put shortly:
as §1

Data set [15] is described as follows: Cytotoxicity against human HUVEC cells assessed as cell viability at 9 to 150 uM measured after 48 hrs by MTT assay relative to control. Type of data set: cell-based. The settings on record: read-out: Activity. The gist of the method:
as §2

In data set [16] the target is T1, Putative nitroreductase. In words: Prodrug conversion assessed Staphylococcus saprophyticus nitroreductase expressed in Escherichia coli-mediated 4-(hydroxyamino)-N-(4-(4-nitrobenzamido)cyclohexyl)benzamide formation at 100 uM incubated for 15 mins by HPLC analysis. Type of data set: ADME. As to conditions: 0.25 h.
Data set [17] deals with T1, Putative nitroreductase. In words: Prodrug conversion assessed Staphylococcus saprophyticus nitroreductase expressed in Escherichia coli-mediated N,N'-(cyclohexane-1,4-diyl)bis(4-(hydroxyamino)benzamide) formation at 100 uM incubated for 15 mins by HPLC analysis. Type of data set: ADME. As to conditions: 0.25 h.

pIC50: −log10 of the molar value.

By pIC50 is commonly meant the IC50 on a negative log10 scale, so that one unit is a factor of ten. A word on the half-life: it is how long it takes for the measured level to halve. For the compound `O=C(NC1CCC(NC(=O)c2ccc([N+](=O)[O-])cc2)CC1)c1ccc([N+](=O)[O-])cc1` (configuration not stated), the Retention_time is on record as 13.48 min in [1]; 19.2 min in [3]; 13.48 min in data set [8]; 19.96 min in data set [11]; 13.48 min in data set [12]; 13.48 min in data set [14]. Also, the Drug metabolism entry in data set [2] is listed as “Metabolite_Notdetected”; in data set [9], “Metabolite_Notdetected”; in data set [16], “Metabolite_Detected”; in data set [17], “Metabolite_Notdetected”. Moreover, the viability at 48 h, up to 150 µM in data set [4], in data set [6] and in data set [15] was over 80% in each case. For the same compound, in data set [5], the negative logarithm of the IC50 (pIC50) was 8.75. Moreover, in [7], the Activity result is on record as “Non-Toxic”. In addition, the solubility entry in data set [10] is “Soluble”. For the same compound, the half-life at 100 µM in data set [13] is under 1.5 h.
